In ChEMBL document CHEMBL5154906, “Design of a Potent, Selective, and Brain-Penetrant Inhibitor of Wnt-Deactivating Enzyme Notum by Optimization of a Crystallographic Fragment Hit” (J Med Chem, 2022):

Tests used:
[1] = biological target: T1, Palmitoleoyl-protein carboxylesterase NOTUM (Homo sapiens, UniProt Q6P988, C330S); assay: Inhibition of human Notum (S81 to T451 residues) Cys330Ser mutant expressed in HEK293S cells using OPTS as substrate incubated for 40 mins by fluorescence based assay
[2] = biological target: T1, Palmitoleoyl-protein carboxylesterase NOTUM; assay: Inhibition of human Notum (S81 to T451 residues) Cys330Ser mutant expressed in HEK293S cells at 10 uM using OPTS as substrate incubated for 40 mins by fluorescence based assay relative to control; format: cell-based
Procedure, shortened: (§1)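 Recombinant human Notum (81–451, Cys330Ser) was the enzyme and OPTS the carboxylesterase substrate. Values are percent inhibition at a single concentration, 10 μM or 100 μM.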

[3] = Toxicity in aged APP/PS1 mouse at 30 mg/kg, po administered twice daily for 7 days; conditions: in vivo, 168 h
[4] = Metabolic stability in rat liver microsomes assessed as intrinsic clearance; format: ADME, Microsome; conditions: read-out: CLH
[5] = Metabolic stability in dog liver microsomes assessed as intrinsic clearance; format: ADME, Canis lupus familiaris, Microsome; conditions: read-out: CLH
[6] = Drug uptake in mouse assessed as plasma concentration at 30 mg/kg, po administered twice daily for 7 days; format: ADME, organism-based; conditions: in vivo, 168 h, time 7 day
Procedure, shortened: (§2)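 Mice received 30 mg/kg orally twice daily, at T = 0 and 9 h, in formulation A (DMSO 2% v/v + 10% v/v Solutol in 1× PBS, 98% v/v). Plasma and brain drug concentrations were followed over time.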

[7] = Metabolic stability in human liver microsomes assessed as intrinsic clearance; format: ADME, Microsome; conditions: read-out: CLH
[8] = Metabolic stability in mouse liver microsomes assessed as intrinsic clearance; format: ADME, Microsome; conditions: read-out: CLH
[9] = Drug uptake in mouse assessed as brain concentration at 30 mg/kg, po administered twice daily for 7 days; format: ADME, organism-based; conditions: in vivo, 168 h, time 7 day; procedure, shortened: as §2
[10] = biological target: Glycogen synthase kinase-3 (Homo sapiens) (UniProt P49840+P49841); assay: Inhibition of GSK3 (unknown origin) at 10 uM relative to control; format: protein assay
in vivo = conditions: Sprague-Dawley, rat, brain, po, 10 mg/kg
[11] = biological target: Casein kinase I isoform alpha (Homo sapiens) (UniProt P48729); assay: Inhibition of CK1 (unknown origin) at 10 uM relative to control
[12] = Toxicity in wild type mouse at 30 mg/kg, po administered twice daily for 7 days; conditions: in vivo, 168 h
[13] = Metabolic stability in mouse hepatocyte assessed as intrinsic clearance measured per 10^6 cells; format: ADME, cell-based; conditions: hepatocytes, read-out: CLH
[14] = Efflux ratio of apparent permeability from basolateral to apical side over apical to basolateral side in MDCK-MDR1 cells; conditions: dog
[15] = biological target: T1, Palmitoleoyl-protein carboxylesterase NOTUM; assay: Inhibition of human Notum (S81 to T451 residues) Cys330Ser mutant expressed in HEK293S cells at 100 uM using OPTS as substrate incubated for 40 mins by fluorescence based assay relative to control; format: cell-based; procedure, shortened: as §1

T1 sequence (Q6P988 20-496 C330S limits assumed): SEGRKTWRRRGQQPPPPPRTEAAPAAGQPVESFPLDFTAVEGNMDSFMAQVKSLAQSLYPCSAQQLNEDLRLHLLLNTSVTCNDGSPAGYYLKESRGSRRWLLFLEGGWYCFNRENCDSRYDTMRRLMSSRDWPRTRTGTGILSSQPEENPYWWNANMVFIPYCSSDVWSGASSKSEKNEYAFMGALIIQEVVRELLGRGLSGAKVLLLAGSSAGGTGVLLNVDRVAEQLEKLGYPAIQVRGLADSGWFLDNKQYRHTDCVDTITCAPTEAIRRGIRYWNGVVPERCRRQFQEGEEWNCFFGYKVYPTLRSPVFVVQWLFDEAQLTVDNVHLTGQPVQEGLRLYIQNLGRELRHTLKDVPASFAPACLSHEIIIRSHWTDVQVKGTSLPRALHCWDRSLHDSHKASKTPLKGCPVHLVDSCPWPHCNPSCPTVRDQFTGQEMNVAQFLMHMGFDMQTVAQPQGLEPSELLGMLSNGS
Chain of Glycogen synthase kinase-3 (Homo sapiens) (P49840 whole entry, looked up): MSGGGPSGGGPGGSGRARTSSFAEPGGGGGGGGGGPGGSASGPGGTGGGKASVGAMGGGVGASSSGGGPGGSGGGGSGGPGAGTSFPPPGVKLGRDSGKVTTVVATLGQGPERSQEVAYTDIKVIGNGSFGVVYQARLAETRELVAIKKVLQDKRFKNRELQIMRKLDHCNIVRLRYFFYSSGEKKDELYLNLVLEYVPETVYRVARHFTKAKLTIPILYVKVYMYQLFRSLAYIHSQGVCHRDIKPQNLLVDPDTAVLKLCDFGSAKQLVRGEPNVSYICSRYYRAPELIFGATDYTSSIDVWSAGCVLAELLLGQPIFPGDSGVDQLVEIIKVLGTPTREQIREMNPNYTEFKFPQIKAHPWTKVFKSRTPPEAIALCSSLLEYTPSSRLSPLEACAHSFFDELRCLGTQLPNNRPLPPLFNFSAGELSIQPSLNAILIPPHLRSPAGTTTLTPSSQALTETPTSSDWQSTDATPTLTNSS
Chain of Glycogen synthase kinase-3 (Homo sapiens) (P49841 whole entry, looked up): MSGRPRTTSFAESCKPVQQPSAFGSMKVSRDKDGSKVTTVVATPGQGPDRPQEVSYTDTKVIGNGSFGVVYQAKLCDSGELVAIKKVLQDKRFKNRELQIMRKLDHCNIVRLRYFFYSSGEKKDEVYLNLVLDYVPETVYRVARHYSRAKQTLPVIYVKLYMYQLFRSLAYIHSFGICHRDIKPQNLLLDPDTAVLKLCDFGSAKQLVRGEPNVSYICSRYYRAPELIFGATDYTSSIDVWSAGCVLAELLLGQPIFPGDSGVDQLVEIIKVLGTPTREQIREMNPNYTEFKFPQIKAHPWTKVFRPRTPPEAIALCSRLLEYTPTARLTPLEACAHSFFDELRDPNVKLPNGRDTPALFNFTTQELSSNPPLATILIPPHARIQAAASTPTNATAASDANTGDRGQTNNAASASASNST
Chain of Casein kinase I isoform alpha (Homo sapiens) (P48729 2-337 limits assumed): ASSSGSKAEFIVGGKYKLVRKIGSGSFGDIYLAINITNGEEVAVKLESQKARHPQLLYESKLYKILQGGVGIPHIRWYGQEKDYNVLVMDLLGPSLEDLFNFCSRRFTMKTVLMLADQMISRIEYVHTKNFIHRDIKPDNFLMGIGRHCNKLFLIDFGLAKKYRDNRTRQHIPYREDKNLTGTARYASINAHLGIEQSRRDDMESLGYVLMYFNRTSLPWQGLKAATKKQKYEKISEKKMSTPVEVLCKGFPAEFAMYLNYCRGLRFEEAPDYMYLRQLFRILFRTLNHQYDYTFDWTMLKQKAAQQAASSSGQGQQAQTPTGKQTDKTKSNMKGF

OCc1cn(-c2cccc(Cl)c2)nn1
IC50 [1]: 6.3 µM

Cc1cccc(-n2cc(CO)nn2)c1
inhibition at 10 µM [2]: 40%

FC(F)(F)c1c(Cl)ccc(-n2ccnn2)c1Cl
Activity [3]: Non-Toxic | microsomal CLint [4]: < 9.6 µL/min/mg | microsomal CLint [5]: 10.8 µL/min/mg | Cp [6]: Active | microsomal CLint [7]: 1.5 µL/min/mg | microsomal CLint [8]: 3.2 µL/min/mg | Ct [9]: Active | inhibition [10]: < 50% | AUC(0-inf) (in vivo): 46100 ng·h/mL | inhibition [11]: < 50% | Activity [12]: Non-Toxic | hepatocyte CLint [13]: 19.4 µL/min/1e6 cells

OCc1cn(-c2cccc(C(F)(F)F)c2)nn1
IC50 [1]: 2.3 µM

OCc1cn(-c2ccccc2Cl)nn1
IC50 [1]: 32 µM

OCc1cn(-c2ccccc2F)nn1
IC50 [1]: 64 µM

OCc1cn(-c2ccc(C(F)(F)F)c(Cl)c2)nn1
IC50 [1]: 1 µM

OCc1cn(-c2cc(Cl)cc(Cl)c2)nn1
IC50 [1]: 2.4 µM

FC(F)(F)c1c(Cl)cnc(-n2ccnn2)c1Cl
Ratio [14]: 2.5

OCc1cn(-c2cccc(Cl)c2Cl)nn1
IC50 [1]: 5.1 µM

OCc1cn(-c2ccc3c(c2)OCCO3)nn1
IC50 [1]: 32 µM

Cc1ccc(-n2cc(CO)nn2)cc1C
IC50 [1]: 0.73 µM

OCc1cn(-c2ccc(Cl)c(C(F)(F)F)c2Cl)nn1
microsomal CLint [7]: 1.7 µL/min/mg | microsomal CLint [8]: 6.7 µL/min/mg | hepatocyte CLint [13]: 48 µL/min/1e6 cells

OCc1cn(-c2ccc3c(c2)OCO3)nn1
IC50 [1]: 28 µM

OCc1cn(-c2ccc(Cl)c(Cl)c2)nn1
IC50 [1]: 0.5 µM | microsomal CLint [7]: 12 µL/min/mg

OCc1cn(-c2ccc(Cl)c(C(F)(F)F)c2)nn1
IC50 [1]: 0.065 µM

OCc1cn(-c2ccc(Cl)cc2Cl)nn1
IC50 [1]: 5.6 µM

OCc1cn(-c2cc(Cl)ccc2Cl)nn1
IC50 [1]: 23 µM

OCc1cn(-c2ccc(C(F)(F)F)cc2)nn1
IC50 [1]: 8.8 µM

[2H]c1nnn(-c2ccc(Cl)c(C(F)(F)F)c2Cl)c1[2H]
microsomal CLint [8]: 5.4 µL/min/mg

OCc1cn(-c2ccc(F)cc2)nn1
inhibition at 100 µM [15]: 40%
